Source: ChEMBL document CHEMBL1150769, “Aroyl hydrazones of 2-phenylindole-3-carbaldehydes as novel antimitotic agents” (Bioorg Med Chem, 2008)
Active and inactive are the calls of the source. The rule behind the calls is not given here.

Columns and labels:
[1] = test system: MDA-MB-231; experiment: Antiproliferative activity against human MDA-MB-231 cells after 4 days by microplate assay; format: functional, cell-based; conditions: MDA-MB-231, 96 h
Outline: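 MDA-MB 231 cells grown in McCoy-5a with L-glutamine, gentamycin, NaHCO3 and 5% FCS; 2–3 days growth at 37 °C, 5% CO2 before compound in fresh medium (controls 0.1% DMF); about 4 days exposure; 1% glutaric dialdehyde fixation, 0.02% crystal violet, 70% EtOH elution, OD 578 nm; mean of two experiments with 16–24 replicates.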

[2] = test system: MCF7; experiment: Antiproliferative activity against human MCF7 cells after 5 days by microplate assay; format: functional, cell-based; conditions: MCF7, 120 h
Outline: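 MCF-7 cells grown in EMEM with sodium pyruvate, gentamycin, NaHCO3, phenol red and 10% FCS; seeded in 96-well plates and grown 2–3 days at 37 °C, 5% CO2, then medium with compound (DMF stock; controls 0.1% DMF) for 5 days; glutaric dialdehyde fixation, 0.02% crystal violet stain, ethanol extraction, OD 578 nm; mean of two experiments, 16–24 replicates.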

[3] = test system: MDA-MB-231; experiment: Cell cycle arrest in human MDA-MB-231 cells assessed as decrease in accumulation at G1/G0 phase after 24 hrs by flow cytometry; format: functional, cell-based
Outline: (§1)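 MDA-MB 231 cells at 70–80% confluence in 75 cm2 flasks exposed 24 h (DMF vehicle, 0.1% final); trypsinized, fixed in ice-cold 70% EtOH, DNA extraction buffer, propidium iodide stain ≥30 min at room temperature; 8000–15,000 events analysed by flow cytometry for sub-G1, G1/G0, S and G2/M fractions; representative of two experiments.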

[4] = test system: MDA-MB-231; experiment: Cell cycle arrest in human MDA-MB-231 cells assessed as increase in accumulation at G2/M phase after 24 hrs by flow cytometry; format: functional, cell-based; outline: as §1
[5] = Inhibition of tubulin polymerization at 5 uM by microplate assay
Outline: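 Tubulin suspended in cold G-PEM buffer with 5% glycerol and depolymerised at 0 °C. It was added to compound that had been diluted 1:10 from DMSO stock into G-PEM in wells prewarmed to 37 °C. Turbidity was read at 355 nm every minute for 28–30 min at 37 °C. Solvent controls held 1% DMSO; colchicine (5 µM) and paclitaxel (2 µM) were run as references.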

[6] = test system: HL-60; experiment: Antiproliferative activity against human HL60 cells after 48 hrs by MTT assay; format: functional, cell-based; conditions: HL-60, 48 h
Outline: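 HL-60 human leukemia cells kept in log growth in RPMI 1640 with 10% FCS, penicillin G and streptomycin; treated for 48 h; growth read by MTT assay; IC50 = 50% and IC90 = 90% inhibition of cell growth; values given ± SD.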

[7] = test system: HL-60; experiment: Induction of apoptosis in human HL60 cells assessed as increase in caspase 3 activation at 2.0 uM after 24 hrs; format: functional
[8] = test system: HL-60; experiment: Induction of apoptosis in human HL60 cells assessed as increase in caspase 3 activation at 500 nM after 24 hrs; format: functional, cell-based
Outline: (§2)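 HL-60 cells (3 million at 5 × 10^5 cells/mL) treated 24 h at 37 °C, 5% CO2; hypotonic Hepes/DTT/EDTA/CHAPS lysates on ice; Ac-DMQD-AMC (1.0 μM final) cleaved 60 min at 30 °C; released AMC separated by RP-HPLC, quantified fluorometrically (ex 355 or 400, em 435 nm) against AMC standards; activity in pmol/min/mg; means of three experiments ± SD.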

[9] = Inhibition of tubulin polymerization at 5 uM by microplate assay
[10] = test system: HL-60; experiment: Induction of apoptosis in human HL60 cells assessed as increase in caspase 3 activation at 1 uM after 24 hrs; format: functional, cell-based
[11] = test system: HL-60; experiment: Induction of apoptosis in human HL60 cells assessed as increase in caspase 9 activation at 1 uM after 24 hrs; format: functional, cell-based
[12] = test system: U373 MG; experiment: Antiproliferative activity against human U373 MG cells at 50 nM after 72 hrs; format: functional, cell-based; conditions: U-373MG ATCC
Outline: (§3)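 U-373 MG glioblastoma cells in EMEM-type medium with 5% FCS under permanent exposure to 10–200 nM; plates fixed with glutaric dialdehyde at various times, stored cold, then crystal violet stained together; absorbance expressed as corrected T/C = (T − C0)/(C − C0) × 100 (%).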

[13] = test system: U373 MG; experiment: Antiproliferative activity against human U373 MG cells at 200 nM after 100 hrs; format: functional, cell-based; conditions: U-373MG ATCC
Outline: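 Confluent (resting) U-373 MG cultures exposed to compound, with DMSO solvent controls, for up to ~150 h; crystal violet staining of fixed cells at various times; effect expressed as cytocidal effect (%) versus time.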

[14] = test system: U-87 MG; experiment: Effect on cell morphology in human U87 MG cells assessed as disruption of microtubule network at 50 nM by confocal fluorescence microscopy; format: functional, cell-based; conditions: U-87MG ATCC
Outline: (§4)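 U-87 MG cells at 75% confluence in chamber slides treated 3 h at 37 °C (EtOH vehicle); fixed in 4% paraformaldehyde, permeabilized with 1% Triton X-100; α-tubulin immunostained (Cy5 secondary), nuclei with SYTOX Green; imaged by confocal laser scanning microscopy.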

[15] = test system: U373 MG; experiment: Antiproliferative activity against human U373 MG cells at 10 nM; format: functional, cell-based; conditions: U-373MG ATCC; outline: as §3
[16] = test system: HL-60; experiment: Induction of apoptosis in human HL60 cells assessed as caspase 3 activation at 100 nM after 24 hrs; format: functional, cell-based; outline: as §2
[17] = test system: U-87 MG; experiment: Effect on cell morphology in human U87 MG cells assessed as disruption of microtubule network at 10 nM by confocal fluorescence microscopy; format: functional, cell-based; conditions: U-87MG ATCC; outline: as §4
[18] = test system: U373 MG; experiment: Antiproliferative activity against human U373 MG cells after 72 hrs; format: functional, cell-based; conditions: U-373MG ATCC
Outline: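 Human U-373 MG glioblastoma cells grown in EMEM with sodium pyruvate, gentamycin, NaHCO3, phenol red and 5% FCS. Exposure was continuous at 10, 50, 100 and 200 nM, with DMF in the controls. Plates were fixed with glutaric dialdehyde at intervals and stained together with crystal violet. Absorbance read at 578 nm; corrected T/C% = (T − C0)/(C − C0) × 100.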

SMILES | IC50 [1] | IC50 [2] | also measured
CCCCc1ccc2[nH]c(-c3ccc(OC)cc3)c(/C=N/O)c2c1 | 40 nM | 212 nM | 
CCCCc1ccc2[nH]c(-c3ccc(OC)cc3)c(/C=N/NC(=O)c3ccccc3)c2c1 | 32 nM | 130 nM | Activity [3]: Active; Activity [4]: Active
CCCCc1ccc2[nH]c(-c3ccc(C(F)(F)F)cc3)c(/C=N/NC(=O)c3ccccc3)c2c1 | 300 nM | 460 nM | 
COc1cc2c(c(OC)c1OC)-c1ccc(OC)c(=O)cc1[C@@H](NC(C)=O)CC2 |  |  | Activity [5]: Active
CCCCc1ccc2[nH]c(-c3ccc(C(F)(F)F)cc3)c(/C=N/NC(=O)c3ccc([N+](=O)[O-])cc3)c2c1 | 2040 nM | 6340 nM | 
COc1cc([C@@H]2c3cc4c(cc3[C@@H](O[C@@H]3O[C@@H]5CO[C@@H](C)O[C@H]5[C@H](O)[C@H]3O)[C@H]3COC(=O)[C@H]23)OCO4)cc(OC)c1O [ETOPOSIDE] |  |  | IC50 [6]: 315 nM; Activity [7]: 3.37
CCCCc1ccc2[nH]c(-c3ccc(C(F)(F)F)cc3)c(/C=N/NC(=O)c3ccccn3)c2c1 | 260 nM | 310 nM | 
CCCCc1ccc2[nH]c(-c3ccc(OC)cc3)c(/C=N/NC(=O)c3ccccc3OC)c2c1 | 21 nM | 71 nM | IC50 [6]: 74 nM; IC90 [6]: 142 nM; Activity [8]: Active
CC(=O)O[C@H]1C(=O)[C@@]2(C)[C@H]([C@H](OC(=O)c3ccccc3)[C@]3(O)C[C@H](OC(=O)[C@H](O)[C@@H](NC(=O)c4ccccc4)c4ccccc4)C(C)=C1C3(C)C)[C@]1(OC(C)=O)CO[C@@H]1C[C@@H]2O |  |  | Activity [9]: Active
CCCCc1ccc2[nH]c(-c3ccc(C(F)(F)F)cc3)c(/C=N/NC(=O)c3ccc(Cl)cc3)c2c1 | 329 nM | 1060 nM | 
CCCCc1ccc2[nH]c(-c3ccc(OC)cc3)c(/C=N/NC(=O)c3ccc(Cl)cc3)c2c1 | 90 nM | 220 nM | 
CCCCc1ccc2[nH]c(-c3ccc(OC)cc3)c(/C=N/NC(=O)c3cccc(O)c3)c2c1 | 30 nM |  | 
CCCCc1ccc2[nH]c(-c3ccc(C(F)(F)F)cc3)c(/C=N/NC(=O)c3ccncc3)c2c1 | 94 nM | 100 nM | Activity [10]: Active; Activity [11]: Active
CCCCc1ccc2[nH]c(-c3ccc(C(F)(F)F)cc3)c(/C=N/NC(=O)c3ccc(OC)cc3)c2c1 | 284 nM | 618 nM | 
CCCCc1ccc2[nH]c(-c3ccc(OC)cc3)c(/C=N/NC(=O)c3cccc(OC)c3)c2c1 | 55 nM |  | 
CCCCc1ccc2[nH]c(-c3ccc(CC)cc3)c(/C=N/NC(=O)c3cccnc3)c2c1 | 53 nM | 100 nM | 
CCCCc1ccc2[nH]c(-c3ccc(CC)cc3)c(/C=N/NC(=O)c3ccncc3)c2c1 | 80 nM | 150 nM | 
CCCCc1ccc2[nH]c(-c3ccc(OC)cc3)c(/C=N/NC(=O)c3ccc([N+](=O)[O-])cc3)c2c1 | 115 nM | 312 nM | 
CCCCc1ccc2[nH]c(-c3ccc(OC)cc3)c(/C=N/NC(=O)c3ccc(F)cc3)c2c1 | 19 nM | 84 nM | Activity [12]: Active; Activity [13]: Active; Activity [14]: inactive; IC50 [6]: 91 nM; IC90 [6]: 164 nM; Activity [8]: Active
CCCCc1ccc2[nH]c(-c3ccc(OC)cc3)c(/C=N/NC(=O)c3cccnc3)c2c1 | 35 nM | 75 nM | Activity [15]: Active; Activity [13]: Active; IC50 [6]: 50 nM; IC90 [6]: 115 nM; Activity [16]: Active
CCCCc1ccc2[nH]c(-c3ccc(OC)cc3)c(/C=N/NC(=O)c3ccncc3)c2c1 | 29 nM | 69 nM | 
CC[C@]1(O)C[C@H]2CN(CCc3c([nH]c4ccccc34)[C@@](C(=O)OC)(c3cc4c(cc3OC)N(C=O)[C@H]3[C@@](O)(C(=O)OC)[C@H](OC(C)=O)[C@]5(CC)C=CCN6CC[C@]43[C@@H]65)C2)C1 [VINCRISTINE] | 6 nM | 2 nM | Activity [17]: Active
CCCCc1ccc2[nH]c(-c3ccc(C(F)(F)F)cc3)c(/C=N/NC(=O)c3cccnc3)c2c1 | 97 nM | 260 nM | 
CCCCc1ccc2[nH]c(-c3ccc(OC)cc3)c(/C=N/NC(=O)c3ccc(OC)cc3)c2c1 | 61 nM | 226 nM | 
C=C(C)[C@H]1Cc2c(ccc3c2O[C@@H]2COc4cc(OC)c(OC)cc4[C@@H]2C3=O)O1 |  |  | Activity [18]: Active
COc1ccc(-c2[nH]c3ccc(C)cc3c2/C=N/NC(=O)c2ccncc2)cc1 | 290 nM | 200 nM | 
CCCCc1ccc2[nH]c(-c3ccc(OC)cc3)c(/C=N/NC(=O)c3ccccn3)c2c1 | 34 nM | 160 nM | IC50 [6]: 213 nM; IC90 [6]: 333 nM
